Experimental data as given in ChEMBL document CHEMBL2385016, “Inhibition of VEGF expression in cancer cells and endothelial cell differentiation by synthetic stilbene derivatives” (Bioorg Med Chem, 2013).
≈ marks a conversion by molar mass, not a printed value. Calls of active or inactive are those of the source. The rule behind the calls is not given here.

Key:
[1] = Antiangiogenic activity against BAEC assessed as inhibition of tube formation after 7 hrs by matrigel assay; assay type: functional; details: Bos taurus
How it was run: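 Wells coated with Matrigel (about 10.5 mg/mL), polymerized at least 30 min at 37 °C. 5×10^4 BAE cells seeded in DMEM with a range of compound concentrations. Incubated 7 h at 37 °C, 5% CO2, then viewed and photographed at 200×. Two observers scored tube formation. Value is the minimal concentration inhibiting differentiation.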

[2] = Antiproliferative activity against BAEC after 3 days by MTT assay; assay type: functional; details: Bos taurus, 72 h
How it was run: (§1)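 MTT dye reduction. 3×10^3 BAE cells (collagenase-isolated) or 5×10^3 HT-29 cells per well in DMEM with 10% FBS, exposed to serial dilutions for 3 days at 37 °C, 5% CO2. MTT (5 mg/ml in PBS) added for 4 h, formazan dissolved in 0.04 N HCl/2-propanol, absorbance at 550 nm. Triplicate; IC50 is the concentration giving 50% survival. Compounds from 10 mg/mL DMSO stocks.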

HT-29 [3] = test: Antiproliferative activity against human HT-29 cells after 3 days by MTT assay; assay type: functional, cell-based; details: HT-29, 72 h; how it was run: as §1
HT-29 [4] = test: Inhibition of VEGF mRNA expression in human HT-29 cells at 10 ug/mL after 48 hrs by RT-PCR analysis relative to control; values are per cent of control; details: HT-29, 48 h
HT-29 [5] = test: Inhibition of VEGF protein production in human HT-29 cells at 10 ug/mL after 72 hrs by ELISA relative to control; assay type: functional
How it was run: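 HT-29 cells at 70–80% confluence were serum-starved 24 h, then treated 72 h with compound in DMSO. VEGF secreted into culture supernatants was measured by human VEGF ELISA kit in ng/mL and compared with untreated and DMSO controls. At least three measurements per condition; mean ± SEM; one-sample t-tests.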

HT-29 [6] = test: Inhibition of VEGF protein production in human HT-29 cells at 10 ug/mL after 72 hrs by ELISA relative to control; values are per cent of control; details: HT-29, 72 h
HT-29 [7] = test: Inhibition of VEGF protein production in human HT-29 cells at 20 ug/mL after 72 hrs by ELISA relative to control; values are per cent of control; details: HT-29, 72 h
HT-29 [8] = test: Inhibition of VEGF mRNA expression in human HT-29 cells at 20 ug/mL after 48 hrs by RT-PCR analysis relative to control; values are per cent of control; details: HT-29, 48 h

| Compound | MIC [1] | IC50 (HT-29 [3]) | IC50 [2] | level, % of control at 10 µg/mL (HT-29 [4]) | inhibition (HT-29 [5]) | level, % of control at 10 µg/mL (HT-29 [6]) | level, % of control at 20 µg/mL (HT-29 [7]) | level, % of control at 20 µg/mL (HT-29 [8]) |
| --- | --- | --- | --- | --- | --- | --- | --- | --- |
| Oc1cccc(/C=C/c2ccccc2)c1 [(E)-3-STILBENOL] | 32 µM (≈ 6.28 µg/mL) | 127 µM | 91.7 µM | – | – | – | – | – |
| C=CCOc1ccccc1/C=C/c1ccccc1 | 53 µM (≈ 12.5 µg/mL) | 55 µM | 313 µM | 50% | – | 41% | – | – |
| C=CCOc1ccc(/C=C/c2ccccc2)cc1 | 106 µM (≈ 25 µg/mL) | 23 µM | > 400 µM | – | – | – | – | – |
| COc1ccc(/C=C/c2ccccc2)cc1 | 475 µM (≈ 99.9 µg/mL) | 26 µM | 418 µM | – | – | – | – | – |

More lines, in order of falling MIC [1], values ahead:

| MIC [1] | IC50 (HT-29 [3]) | Compound | IC50 [2] | level, % of control at 10 µg/mL (HT-29 [4]) | inhibition (HT-29 [5]) | level, % of control at 10 µg/mL (HT-29 [6]) | level, % of control at 20 µg/mL (HT-29 [7]) | level, % of control at 20 µg/mL (HT-29 [8]) |
| --- | --- | --- | --- | --- | --- | --- | --- | --- |
| 59.5 µM (≈ 12.5 µg/mL) | 42.8 µM | COc1ccccc1/C=C/c1ccccc1 | 152 µM | 70% | Active | – | – | – |
| 54.8 µM (≈ 12.5 µg/mL) | 110 µM | Oc1ccc(/C=C/c2cc(O)cc(O)c2)cc1 [RESVERATROL] | 48 µM | – | – | – | 65% | 86% |
| 32 µM (≈ 6.28 µg/mL) | 34.6 µM | Oc1ccc(/C=C/c2ccccc2)cc1 [(E)-4-STYRYLPHENOL] | 33.6 µM | – | – | – | – | – |
| 32 µM (≈ 6.28 µg/mL) | 112 µM | Oc1ccccc1/C=C/c1ccccc1 | 107 µM | 91% | – | 41% | – | – |
